Laboratory results as given in ChEMBL document CHEMBL1955823, “Imidazo[1,2-a]pyrazines as novel PI3K inhibitors” (Bioorg Med Chem Lett, 2012).

Experiments:
[1] = biological target: Serine/threonine-protein kinase mTOR (Homo sapiens, UniProt P42345); experiment: Inhibition of mTOR
How it was run: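 mTOR (FRAP1) kinase assay using GFP-4E-BP1 substrate and a Tb-labelled anti-phospho-4E-BP1 (Thr46) antibody in a TR-FRET format, under the manufacturer's conditions; averages of two independent experiments run in duplicate.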

PI3K p110 beta/p85 alpha = PI3K p110 beta/p85 alpha (Homo sapiens, UniProt P42338); experiment: Inhibition of human PI3K p110beta/p85alpha; assay type: protein-complex assay; conditions: read-out: Ki(app)
PI3K p110 beta/p85 alpha, sequence (P27986 whole entry): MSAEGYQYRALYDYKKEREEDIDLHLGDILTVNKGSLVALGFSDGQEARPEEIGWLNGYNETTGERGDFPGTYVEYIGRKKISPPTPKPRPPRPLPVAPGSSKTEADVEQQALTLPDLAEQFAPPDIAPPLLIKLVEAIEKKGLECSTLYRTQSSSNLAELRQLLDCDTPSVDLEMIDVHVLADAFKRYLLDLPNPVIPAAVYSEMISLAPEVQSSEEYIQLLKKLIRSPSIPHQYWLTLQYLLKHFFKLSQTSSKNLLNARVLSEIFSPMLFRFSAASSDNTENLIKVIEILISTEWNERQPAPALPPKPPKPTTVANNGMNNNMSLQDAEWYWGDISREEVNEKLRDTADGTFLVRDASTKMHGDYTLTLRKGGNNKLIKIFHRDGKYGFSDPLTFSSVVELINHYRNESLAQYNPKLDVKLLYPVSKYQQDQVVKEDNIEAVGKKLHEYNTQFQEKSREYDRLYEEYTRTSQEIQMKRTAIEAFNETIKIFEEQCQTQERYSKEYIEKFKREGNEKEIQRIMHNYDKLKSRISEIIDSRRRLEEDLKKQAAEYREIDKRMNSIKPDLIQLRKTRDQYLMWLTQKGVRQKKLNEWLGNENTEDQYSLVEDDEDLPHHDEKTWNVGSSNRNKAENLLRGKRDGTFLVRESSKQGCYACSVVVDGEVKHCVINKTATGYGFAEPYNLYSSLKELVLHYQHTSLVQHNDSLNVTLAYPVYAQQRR
PI3K p110 beta/p85 alpha, sequence (P42338 whole entry): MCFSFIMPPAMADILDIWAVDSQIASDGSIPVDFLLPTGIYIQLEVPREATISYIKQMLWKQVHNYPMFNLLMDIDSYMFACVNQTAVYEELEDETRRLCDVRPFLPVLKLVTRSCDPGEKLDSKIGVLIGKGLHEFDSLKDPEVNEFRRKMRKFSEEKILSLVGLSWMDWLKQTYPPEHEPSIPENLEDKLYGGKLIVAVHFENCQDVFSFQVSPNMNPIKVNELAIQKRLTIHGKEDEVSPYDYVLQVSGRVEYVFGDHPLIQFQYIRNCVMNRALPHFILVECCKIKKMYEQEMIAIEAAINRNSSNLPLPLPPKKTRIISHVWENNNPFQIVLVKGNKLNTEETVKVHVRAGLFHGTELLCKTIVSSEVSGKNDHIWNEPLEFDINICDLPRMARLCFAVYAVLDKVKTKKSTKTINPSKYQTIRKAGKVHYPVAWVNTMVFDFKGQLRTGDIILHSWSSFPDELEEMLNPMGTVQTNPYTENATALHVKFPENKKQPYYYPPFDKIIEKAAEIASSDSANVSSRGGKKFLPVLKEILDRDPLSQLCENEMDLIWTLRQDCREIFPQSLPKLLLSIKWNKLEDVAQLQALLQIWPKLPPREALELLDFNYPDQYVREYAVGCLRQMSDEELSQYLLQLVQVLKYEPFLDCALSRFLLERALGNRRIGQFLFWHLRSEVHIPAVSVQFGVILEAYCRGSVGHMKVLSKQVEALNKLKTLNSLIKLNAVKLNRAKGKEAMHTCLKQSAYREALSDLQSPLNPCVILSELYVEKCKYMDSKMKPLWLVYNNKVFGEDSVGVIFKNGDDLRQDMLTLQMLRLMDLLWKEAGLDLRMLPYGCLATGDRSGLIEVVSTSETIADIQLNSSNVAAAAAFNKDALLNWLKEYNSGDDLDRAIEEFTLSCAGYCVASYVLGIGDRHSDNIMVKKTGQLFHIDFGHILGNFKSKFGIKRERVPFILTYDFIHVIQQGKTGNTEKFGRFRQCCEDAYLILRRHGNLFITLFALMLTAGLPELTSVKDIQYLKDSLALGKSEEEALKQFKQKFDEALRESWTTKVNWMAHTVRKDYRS

[2] = biological target: PI3-kinase p110-delta/p85-alpha (Homo sapiens, UniProt O00329); experiment: Inhibition of human PI3K p110delta/p85alpha; assay type: protein-complex assay; conditions: read-out: Ki(app)
PI3-kinase p110-delta/p85-alpha, sequence (P27986 whole entry): as the sequence (P27986 whole entry) above
PI3-kinase p110-delta/p85-alpha, sequence (O00329 whole entry): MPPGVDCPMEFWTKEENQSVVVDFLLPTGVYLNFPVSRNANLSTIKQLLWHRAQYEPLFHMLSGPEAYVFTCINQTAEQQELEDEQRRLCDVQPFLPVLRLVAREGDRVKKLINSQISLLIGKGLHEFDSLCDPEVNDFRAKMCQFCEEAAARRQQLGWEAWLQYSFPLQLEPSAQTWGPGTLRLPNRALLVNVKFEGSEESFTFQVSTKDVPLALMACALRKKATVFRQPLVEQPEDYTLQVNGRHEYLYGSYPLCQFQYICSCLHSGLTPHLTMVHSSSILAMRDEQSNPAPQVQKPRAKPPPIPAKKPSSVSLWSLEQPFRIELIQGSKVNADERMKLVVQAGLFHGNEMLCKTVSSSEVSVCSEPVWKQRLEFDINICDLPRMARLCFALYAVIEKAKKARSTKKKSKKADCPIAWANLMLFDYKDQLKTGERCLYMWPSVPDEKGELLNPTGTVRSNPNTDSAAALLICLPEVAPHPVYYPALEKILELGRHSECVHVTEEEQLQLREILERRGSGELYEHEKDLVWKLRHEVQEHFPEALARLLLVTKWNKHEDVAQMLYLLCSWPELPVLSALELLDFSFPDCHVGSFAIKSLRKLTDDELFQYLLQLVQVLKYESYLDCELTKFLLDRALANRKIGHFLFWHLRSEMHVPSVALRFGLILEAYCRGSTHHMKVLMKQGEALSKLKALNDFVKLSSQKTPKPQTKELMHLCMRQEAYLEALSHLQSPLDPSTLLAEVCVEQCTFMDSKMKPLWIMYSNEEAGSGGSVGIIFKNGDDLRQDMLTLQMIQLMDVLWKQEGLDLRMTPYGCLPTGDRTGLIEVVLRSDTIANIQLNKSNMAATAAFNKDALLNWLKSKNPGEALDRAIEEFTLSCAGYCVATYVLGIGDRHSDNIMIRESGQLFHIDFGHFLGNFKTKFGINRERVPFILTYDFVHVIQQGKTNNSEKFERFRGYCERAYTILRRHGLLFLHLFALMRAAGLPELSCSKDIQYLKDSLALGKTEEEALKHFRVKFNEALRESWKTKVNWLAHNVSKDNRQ

Homo sapiens = species on record: Homo sapiens; experiment: Selectivity ratio of Kiapp for human PI3K p110alpha/p85alpha to Kiapp for human PI3K p110delta/p85alpha
[3] = biological target: T1, NUAK family SNF1-like kinase 1 (Homo sapiens) (UniProt O60285); experiment: Inhibition of ARK5 at 5 to 10 uM
T1 sequence (whole entry): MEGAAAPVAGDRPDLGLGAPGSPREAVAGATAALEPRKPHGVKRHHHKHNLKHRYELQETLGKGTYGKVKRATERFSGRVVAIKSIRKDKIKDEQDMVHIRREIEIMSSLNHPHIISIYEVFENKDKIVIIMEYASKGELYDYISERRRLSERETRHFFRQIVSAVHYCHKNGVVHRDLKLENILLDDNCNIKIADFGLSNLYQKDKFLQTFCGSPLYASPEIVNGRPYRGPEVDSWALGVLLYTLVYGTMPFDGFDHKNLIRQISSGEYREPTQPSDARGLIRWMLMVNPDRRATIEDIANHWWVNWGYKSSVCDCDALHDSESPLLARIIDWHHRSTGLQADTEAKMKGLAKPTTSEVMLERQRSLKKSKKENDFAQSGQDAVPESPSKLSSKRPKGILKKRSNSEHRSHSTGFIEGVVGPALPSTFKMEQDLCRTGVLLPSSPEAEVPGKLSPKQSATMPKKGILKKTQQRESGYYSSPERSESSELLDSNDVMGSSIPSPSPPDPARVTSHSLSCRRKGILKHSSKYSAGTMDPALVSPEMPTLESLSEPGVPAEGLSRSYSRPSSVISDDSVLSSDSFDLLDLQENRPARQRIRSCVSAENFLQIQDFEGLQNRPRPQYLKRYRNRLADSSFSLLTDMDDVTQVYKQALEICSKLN

[4] = biological target: Dual specificity tyrosine-phosphorylation-regulated kinase 1A (Homo sapiens) (UniProt Q13627); experiment: Inhibition of DYRK1A at 5 to 10 uM
[5] = biological target: Focal adhesion kinase 1 (Homo sapiens) (UniProt Q05397); experiment: Inhibition of FAK at 5 to 10 uM
Focal adhesion kinase 1 (Homo sapiens), sequence (Q05397 2-1052 limits assumed): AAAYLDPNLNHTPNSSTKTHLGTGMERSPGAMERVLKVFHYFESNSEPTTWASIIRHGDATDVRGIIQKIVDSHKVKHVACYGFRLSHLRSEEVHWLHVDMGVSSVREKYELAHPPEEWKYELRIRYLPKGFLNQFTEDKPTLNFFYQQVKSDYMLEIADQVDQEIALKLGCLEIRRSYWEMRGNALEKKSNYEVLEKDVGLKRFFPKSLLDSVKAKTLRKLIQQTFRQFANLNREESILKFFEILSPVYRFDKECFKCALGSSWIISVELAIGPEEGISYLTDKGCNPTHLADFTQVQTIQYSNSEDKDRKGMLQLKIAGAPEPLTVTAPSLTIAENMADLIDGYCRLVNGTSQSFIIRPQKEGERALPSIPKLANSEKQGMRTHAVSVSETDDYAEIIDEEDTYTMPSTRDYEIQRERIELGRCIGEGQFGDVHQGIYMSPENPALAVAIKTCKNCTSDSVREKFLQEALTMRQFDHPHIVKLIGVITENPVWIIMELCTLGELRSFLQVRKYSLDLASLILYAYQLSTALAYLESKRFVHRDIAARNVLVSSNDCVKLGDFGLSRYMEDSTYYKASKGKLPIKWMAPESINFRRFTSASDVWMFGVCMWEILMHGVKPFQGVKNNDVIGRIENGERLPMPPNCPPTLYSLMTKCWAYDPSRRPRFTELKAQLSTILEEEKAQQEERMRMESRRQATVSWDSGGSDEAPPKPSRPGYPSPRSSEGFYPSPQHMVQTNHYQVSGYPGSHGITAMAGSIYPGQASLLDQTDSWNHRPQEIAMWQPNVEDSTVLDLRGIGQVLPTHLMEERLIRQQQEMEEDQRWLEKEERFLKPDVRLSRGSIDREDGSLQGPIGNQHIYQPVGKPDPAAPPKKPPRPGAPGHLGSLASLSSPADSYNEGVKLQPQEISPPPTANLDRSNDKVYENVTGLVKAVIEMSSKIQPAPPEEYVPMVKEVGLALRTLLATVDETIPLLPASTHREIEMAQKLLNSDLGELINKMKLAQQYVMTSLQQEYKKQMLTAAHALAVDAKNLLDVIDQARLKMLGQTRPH

[6] = biological target: T2, Inhibitor of nuclear factor kappa-B kinase subunit beta (Homo sapiens) (UniProt O14920); experiment: Inhibition of IKK-beta at 5 to 10 uM
T2 sequence (whole entry): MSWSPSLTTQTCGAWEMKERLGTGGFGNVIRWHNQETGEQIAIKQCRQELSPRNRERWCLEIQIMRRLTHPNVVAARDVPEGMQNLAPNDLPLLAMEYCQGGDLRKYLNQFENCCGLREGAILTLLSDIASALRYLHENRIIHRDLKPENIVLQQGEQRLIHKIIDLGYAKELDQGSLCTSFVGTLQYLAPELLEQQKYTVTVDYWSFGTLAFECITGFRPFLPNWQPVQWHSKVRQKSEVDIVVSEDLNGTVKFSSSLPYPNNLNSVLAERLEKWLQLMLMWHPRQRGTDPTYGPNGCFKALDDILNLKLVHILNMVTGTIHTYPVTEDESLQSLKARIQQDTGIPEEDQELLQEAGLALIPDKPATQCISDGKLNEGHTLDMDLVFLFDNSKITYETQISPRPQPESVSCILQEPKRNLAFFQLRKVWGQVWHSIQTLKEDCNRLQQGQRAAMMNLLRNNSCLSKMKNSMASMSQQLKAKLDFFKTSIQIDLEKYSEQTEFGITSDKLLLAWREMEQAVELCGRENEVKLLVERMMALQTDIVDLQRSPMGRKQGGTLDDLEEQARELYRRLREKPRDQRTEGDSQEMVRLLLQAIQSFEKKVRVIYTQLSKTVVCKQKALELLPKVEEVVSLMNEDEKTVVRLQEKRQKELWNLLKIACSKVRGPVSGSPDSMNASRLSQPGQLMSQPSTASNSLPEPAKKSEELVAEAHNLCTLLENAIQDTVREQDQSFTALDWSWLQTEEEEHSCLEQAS

[7] = biological target: Dual specificity mitogen-activated protein kinase kinase 1 (Homo sapiens) (UniProt Q02750); experiment: Inhibition of MEK1 at 5 to 10 uM
Dual specificity mitogen-activated protein kinase kinase 1 (Homo sapiens), sequence (Q02750 whole entry): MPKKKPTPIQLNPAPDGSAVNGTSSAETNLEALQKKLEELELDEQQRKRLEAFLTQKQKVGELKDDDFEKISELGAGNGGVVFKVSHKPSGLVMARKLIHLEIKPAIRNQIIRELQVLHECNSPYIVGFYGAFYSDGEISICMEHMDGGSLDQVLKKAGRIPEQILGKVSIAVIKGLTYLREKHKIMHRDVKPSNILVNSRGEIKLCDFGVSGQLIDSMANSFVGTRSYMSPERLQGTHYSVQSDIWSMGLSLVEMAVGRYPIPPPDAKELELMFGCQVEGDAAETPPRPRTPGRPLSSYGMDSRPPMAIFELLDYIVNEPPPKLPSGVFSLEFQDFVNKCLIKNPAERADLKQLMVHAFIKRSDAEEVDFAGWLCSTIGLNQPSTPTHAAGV

[8] = biological target: T3, Serine/threonine-protein kinase 4 (Homo sapiens) (UniProt Q13043); experiment: Inhibition of MST1 at 5 to 10 uM
T3 sequence (whole entry): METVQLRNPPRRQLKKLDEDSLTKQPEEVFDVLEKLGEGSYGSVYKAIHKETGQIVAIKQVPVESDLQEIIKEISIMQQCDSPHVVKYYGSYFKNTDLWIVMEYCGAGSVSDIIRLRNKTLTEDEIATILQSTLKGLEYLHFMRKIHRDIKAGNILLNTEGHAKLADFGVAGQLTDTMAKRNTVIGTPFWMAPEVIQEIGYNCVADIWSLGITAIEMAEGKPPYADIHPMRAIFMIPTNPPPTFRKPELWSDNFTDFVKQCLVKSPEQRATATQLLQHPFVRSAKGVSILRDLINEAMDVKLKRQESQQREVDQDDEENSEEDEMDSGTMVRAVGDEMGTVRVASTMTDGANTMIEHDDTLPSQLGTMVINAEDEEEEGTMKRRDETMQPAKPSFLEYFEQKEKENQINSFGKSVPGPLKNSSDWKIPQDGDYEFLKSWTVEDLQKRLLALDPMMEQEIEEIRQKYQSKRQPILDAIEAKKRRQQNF

[9] = biological target: Ribosomal protein S6 kinase alpha-1 (Homo sapiens) (UniProt Q15418); experiment: Inhibition of RPS6KA1 at 5 to 10 uM
Ribosomal protein S6 kinase alpha-1 (Homo sapiens), sequence (Q15418 whole entry): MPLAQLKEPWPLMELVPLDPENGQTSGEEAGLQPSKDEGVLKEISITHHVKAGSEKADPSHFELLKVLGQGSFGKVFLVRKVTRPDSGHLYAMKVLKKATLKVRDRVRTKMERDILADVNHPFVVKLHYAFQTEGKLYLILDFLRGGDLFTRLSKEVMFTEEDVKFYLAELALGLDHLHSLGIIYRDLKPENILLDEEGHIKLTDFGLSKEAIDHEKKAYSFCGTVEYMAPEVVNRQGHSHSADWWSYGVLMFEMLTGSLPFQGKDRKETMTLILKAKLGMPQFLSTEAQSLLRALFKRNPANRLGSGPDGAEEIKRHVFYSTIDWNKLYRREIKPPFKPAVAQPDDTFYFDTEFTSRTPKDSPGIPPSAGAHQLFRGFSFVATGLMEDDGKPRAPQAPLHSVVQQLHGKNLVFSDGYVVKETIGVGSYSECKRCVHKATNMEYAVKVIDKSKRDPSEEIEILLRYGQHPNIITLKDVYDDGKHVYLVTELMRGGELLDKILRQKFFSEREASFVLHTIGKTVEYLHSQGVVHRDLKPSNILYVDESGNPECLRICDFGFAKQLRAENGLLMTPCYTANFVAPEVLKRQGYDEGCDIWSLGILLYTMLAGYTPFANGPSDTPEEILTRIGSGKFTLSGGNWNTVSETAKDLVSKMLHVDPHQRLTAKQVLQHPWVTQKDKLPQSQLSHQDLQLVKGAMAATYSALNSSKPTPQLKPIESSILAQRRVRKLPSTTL

[10] = biological target: T4, Serine/threonine-protein kinase Sgk1 (Homo sapiens) (UniProt O00141); experiment: Inhibition of SGK1 at 5 to 10 uM
T4 sequence (whole entry): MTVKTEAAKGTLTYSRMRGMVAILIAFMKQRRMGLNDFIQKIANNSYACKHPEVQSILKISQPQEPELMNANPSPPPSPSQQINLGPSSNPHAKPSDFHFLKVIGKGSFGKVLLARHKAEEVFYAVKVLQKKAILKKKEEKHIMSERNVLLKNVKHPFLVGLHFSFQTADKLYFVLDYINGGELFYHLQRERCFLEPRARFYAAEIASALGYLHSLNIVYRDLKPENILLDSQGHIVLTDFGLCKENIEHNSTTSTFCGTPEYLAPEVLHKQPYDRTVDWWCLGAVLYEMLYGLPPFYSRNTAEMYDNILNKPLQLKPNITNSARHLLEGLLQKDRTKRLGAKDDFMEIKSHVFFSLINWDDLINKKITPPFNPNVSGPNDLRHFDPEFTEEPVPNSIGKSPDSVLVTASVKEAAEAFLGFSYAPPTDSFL

Row | IC50 [1] | Ki (PI3K p110 beta/p85 alpha) | Ki [2] | Ratio Ki(app) (Homo sapiens) | inhibition [3] | inhibition [4] | inhibition [5] | inhibition [6] | inhibition [7] | inhibition [8] | inhibition [9] | inhibition [10] | Compound
1 | > 10000 nM | > 500 nM | 8 nM | 10.8 | < 50% | < 50% | 50% | < 50% | < 50% | < 50% | < 50% | < 50% | CS(=O)(=O)N1CCN(Cc2nc3c(N4CCOCC4)nc(-c4cccc5[nH]ncc45)cn3c2Br)CC1
2 | > 10000 nM | > 500 nM | 43 nM | 9.5 | < 50% | < 50% | 50% | < 50% | < 50% | < 50% | < 50% | < 50% | CS(=O)(=O)N1CCN(Cc2cn3c(C#N)c(-c4cccc5[nH]ncc45)nc(N4CCOCC4)c3n2)CC1
3 | > 10000 nM | > 500 nM | 6.5 nM | 10 | < 50% | < 50% | 50% | < 50% | < 50% | < 50% | < 50% | < 50% | O=C(NCCN1CCOCC1)c1cn2cc(-c3cccc4[nH]ncc34)nc(N3CCOCC3)c2n1
4 | > 10000 nM | > 500 nM | 17.1 nM | 6 | < 50% | < 50% | 50% | < 50% | < 50% | < 50% | < 50% | < 50% | CNC(=O)c1cn2cc(-c3cccc4[nH]ncc34)nc(N3CCOCC3)c2n1
5 | > 10000 nM | > 500 nM | 65 nM | 3.2 | < 50% | < 50% | 50% | < 50% | < 50% | < 50% | < 50% | < 50% | CS(=O)(=O)N1CCN(Cc2cn3c(Cl)c(-c4cccc5[nH]ncc45)nc(N4CCOCC4)c3n2)CC1
6 | > 10000 nM | > 500 nM | 2.8 nM | 21.4 | < 50% | < 50% | 50% | < 50% | < 50% | < 50% | < 50% | < 50% | COCCCNC(=O)c1cn2cc(-c3cccc4[nH]ncc34)nc(N3CCOCC3)c2n1
7 | > 10000 nM | > 500 nM |  |  | < 50% | < 50% | 50% | < 50% | < 50% | < 50% | < 50% | < 50% | CS(=O)(=O)N1CCN(Cc2cn3cc(-c4cccc5[nH]ncc45)nc(N4CCOCC4)c3n2)CC1
8 | > 10000 nM | > 500 nM | 3.6 nM | 12.2 | < 50% | < 50% | 50% | < 50% | < 50% | < 50% | < 50% | < 50% | CN(C)CCCNC(=O)c1cn2cc(-c3cccc4[nH]ncc34)nc(N3CCOCC3)c2n1
